Measured values pooled from the literature.
Compare with care: the assays were run in different laboratories.

With `CNc1ncc2c(/C=C/C(=O)O)nn(CC3CCCC3)c2n1` the EC50 was over 30 µM (OE33; cell growth or viability; resazurin; 5 days).
`CC(=NNC(=O)c1ccccc1Br)c1ccc(Nc2nnc(-c3ccc(Cl)cc3)c3ccccc23)cc1` has a cell death of 95.6% (HepG2; cell growth or viability; MTT; 5 µM).
With `CNc1ncc2c(/C=C/C(=O)N3CCCCC3)nn(CC3CCCC3)c2n1` the EC50 was over 30 µM (OE33; cell growth or viability; resazurin; 5 days).
`O=C(Nc1ccc(C(F)(F)F)cc1)Nc1cccc([N+](=O)[O-])c1` has an IC50 of 0.37 µM (LAD2; degranulation).
With `S=C(Nc1ccccc1)Nc1ccc(Oc2nnc(-c3ccc(Cl)cc3)c3ccccc23)cc1` the cell death was 97.2% (HepG2; cell growth or viability; MTT; 10 µM).
For `CC(C)(C)c1cnc(CSc2cnc(NC(=O)C3CCN(CCCCSc4cccc5c4C(=O)N(C4CCC(=O)NC4=O)C5=O)CC3)s2)o1` (stereo not drawn), the viability was 36.9% (HH; cell growth or viability; CCK-8; 0.15 µM).
For `CC1CCN(C(=O)/C=C/c2nn(CC3CCCC3)c3ncnc(N)c23)CC1`, the EC50 was over 30 µM (OE33; cell growth or viability; resazurin; 5 days).
`CCOC(=O)c1nn(-c2cccc(Cl)c2)/c(=N/N=C(\C)c2ccc(NC(=O)c3ccc(Cl)cc3)cc2)s1` has a viability of 4.04% (HepG2; cell growth or viability; MTT; 10 µM).
The IC50 of `CC(C)(C)c1cnc(CSc2cnc(NC(=O)C3CCN(CCCCCCCCSc4cccc5c4CN(C4CCC(=O)NC4=O)C5=O)CC3)s2)o1` (stereo not drawn) is reported as 0.114 µM (HH; cell growth or viability; trypan blue; 48 h).
The EC50 of `CNc1ncc2c(/C=C/C(=O)N3CCCC(OC)C3)nn(Cc3cccc(C)c3)c2n1` (stereo not drawn) is reported as 17.6 µM (OE33; cell growth or viability; resazurin; 5 days).
`CC(C)(C)c1cnc(CSc2cnc(NC(=O)C3CCN(CCCCCCCSc4cccc5c4C(=O)N(C4CCC(=O)NC4=O)C5=O)CC3)s2)o1` (stereo not drawn) gave a viability of 92.7% (HH; cell growth or viability; CCK-8; 0.1 µM).
The cell death of `O=C(Nc1ccc(Oc2nnc(-c3ccc(Cl)cc3)c3ccccc23)cc1)c1ccccc1` is reported as 87.9% (HepG2; cell growth or viability; MTT; 0.625 µM).
`CC(C)(C)c1cnc(CSc2cnc(NC(=O)C3CCN(C(=O)COCCOCCSc4cccc5c4C(=O)N(C4CCC(=O)NC4=O)C5=O)CC3)s2)o1` (stereo not drawn) has a viability of 100% (HH; cell growth or viability; CCK-8; 0.1 µM).
For `O=C(C=Cc1ccccc1)Nc1ccc(Oc2nnc(-c3ccc(Cl)cc3)c3ccccc23)cc1`, the cell death was 97.4% (HepG2; cell growth or viability; MTT; 10 µM).
With `Nc1ncnc2c1c(/C=C/C(=O)N1CCCCC1)nn2CC1CCCC1` the EC50 was over 30 µM (OE33; cell growth or viability; resazurin; 5 days).
With `CC(=NNC(=O)c1ccccc1O)c1ccc(Nc2nnc(-c3ccc(Cl)cc3)c3ccccc23)cc1` the cell death was 84.2% (HepG2; cell growth or viability; MTT; 5 µM).
The EC50 of `CNc1ncc2c(/C=C/C(=O)N3CCC(O)CC3)nn(CC3CCCC3)c2n1` is reported as over 30 µM (OE33; cell growth or viability; resazurin; 5 days).
`O=C(Nc1ccccc1)Nc1ccc(Oc2nnc(-c3ccc(Cl)cc3)c3ccccc23)cc1` has a cell death of 93% (HepG2; cell growth or viability; MTT; 0.312 µM).
`CC(C)(C)c1cnc(CSc2cnc(NC(=O)C3CCN(CCCCCCCCSc4cccc5c4C(=O)N(C4CCC(=O)NC4=O)C5=O)CC3)s2)o1` (stereo not drawn) gave a viability of 98.2% (HH; cell growth or viability; CCK-8; 10 nM).
`C=CC(=O)NC1CCN(c2ncc3ncnc(Nc4ccc(Oc5ccc6c(c5)ncn6C)c(C)c4)c3n2)CC1` gave an EC50 of 0.00659 µM (MKN-7; cell growth or viability).
`CC(=NNC(N)=S)c1ccc(Nc2nnc(-c3ccc(Cl)cc3)c3ccccc23)cc1` gave a cell death of 91.9% (HepG2; cell growth or viability; MTT; 2.5 µM).
